ChEMBL document CHEMBL3580589, “Discovery of Quinazoline-Based Fluorescent Probes to α1-Adrenergic Receptors” (ACS Med Chem Lett, 2015)
Active and inactive are the calls of the source. The rule behind the calls is not given here.

Tests used:
[1] = target: T1, Alpha-1D adrenergic receptor (Homo sapiens, UniProt P25100); test: Displacement of [3H]-Prazosin from human alpha-1D adrenergic receptor transfected in CHO cell membranes after 2 hrs by microplate scintillation counting analysis
T1 sequence (P25100 whole entry): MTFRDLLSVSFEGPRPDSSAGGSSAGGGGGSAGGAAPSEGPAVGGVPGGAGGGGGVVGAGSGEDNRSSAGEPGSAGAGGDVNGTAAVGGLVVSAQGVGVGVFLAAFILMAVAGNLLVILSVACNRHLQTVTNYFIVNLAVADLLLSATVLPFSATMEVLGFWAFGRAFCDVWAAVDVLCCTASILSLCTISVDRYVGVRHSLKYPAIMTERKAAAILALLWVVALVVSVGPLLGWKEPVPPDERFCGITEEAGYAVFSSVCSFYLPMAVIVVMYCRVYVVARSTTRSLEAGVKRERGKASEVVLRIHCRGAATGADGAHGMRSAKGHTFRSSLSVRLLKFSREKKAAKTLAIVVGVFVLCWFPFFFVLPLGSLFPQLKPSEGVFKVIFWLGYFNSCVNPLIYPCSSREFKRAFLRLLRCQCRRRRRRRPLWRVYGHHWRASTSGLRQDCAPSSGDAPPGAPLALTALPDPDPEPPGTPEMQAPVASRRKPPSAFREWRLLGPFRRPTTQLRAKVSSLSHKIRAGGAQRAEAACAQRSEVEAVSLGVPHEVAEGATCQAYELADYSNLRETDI
Summary of the method: (§1)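 Radioligand competition binding used [3H]prazosin on membranes from CHO cells transfected with human cloned α1A-, α1B- or α1D-adrenoceptors.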

[2] = Cytotoxicity against HEK293A cells transfected with alpha-1A adrenergic receptor assessed as cell viability by sulforhodamine B assay; type: cell-based; details: Homo sapiens, HEK293-A
Summary of the method: (§2)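 Standard sulforhodamine B colorimetric assay in HEK293A cells stably transfected with α1A-AR or α1D-AR.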

[3] = Cytotoxicity against HEK293A cells transfected with alpha-1D adrenergic receptor assessed as cell viability by sulforhodamine B assay; type: cell-based; details: Homo sapiens, HEK293-A; summary of the method: as §2
[4] = target: T2, Alpha-1D adrenergic receptor (Homo sapiens) (UniProt P25100); test: Binding affinity to alpha-1D adrenergic receptor (unknown origin) transfected in HEK293 cells at 20 nM after 20 mins by flow cytometric analysis; type: cell-based
T2 sequence (whole entry): T1 sequence (P25100 whole entry)

[5] = target: T2, Alpha-1D adrenergic receptor (Homo sapiens); test: Binding affinity to alpha-1D adrenergic receptor (unknown origin) transfected in HEK293A cells at 10 nM after 5 mins by DiD dye-based confocal microscopic analysis; type: cell-based; details: HEK293-A
Summary of the method: (§3)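 α1A-AR- or α1D-AR-transfected HEK293A cells, or untransfected HEK293A cells as the receptor-free control, were incubated with the probe plus DiD (red, colocalization) for 5 min at 37 °C. Probe signal was compared with the DiD-stained surface for subcellular localization by fluorescence microscopy.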

[6] = target: T2, Alpha-1D adrenergic receptor (Homo sapiens); test: Binding affinity to alpha-1D adrenergic receptor (unknown origin) transfected in HEK293A cells at 10 nM after 5 mins by DiD dye-based confocal microscopic analysis in presence of alpha1 adrenergic receptor antagonist tamsulosin; type: cell-based; details: HEK293-A
Summary of the method: (§4)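 Transfected HEK293A cells expressing α1A-AR or α1D-AR were incubated with the probe, DiD and tamsulosin as competing α1-AR antagonist for 5 min at 37 °C. Fluorescence labelling was imaged by confocal microscopy.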

[7] = Drug uptake in HEK293A cells at 10 nM after 5 mins by DiD dye-based confocal microscopic analysis; type: ADME, cell-based; details: human, hek293-a, 0.01 µM; summary of the method: as §3
[8] = target: T3, Alpha-1A adrenergic receptor (Homo sapiens, UniProt P35348); test: Displacement of [3H]-Prazosin from human alpha-1A adrenergic receptor transfected in CHO cell membranes after 2 hrs by microplate scintillation counting analysis; summary of the method: as §1
T3 sequence (P35348 whole entry): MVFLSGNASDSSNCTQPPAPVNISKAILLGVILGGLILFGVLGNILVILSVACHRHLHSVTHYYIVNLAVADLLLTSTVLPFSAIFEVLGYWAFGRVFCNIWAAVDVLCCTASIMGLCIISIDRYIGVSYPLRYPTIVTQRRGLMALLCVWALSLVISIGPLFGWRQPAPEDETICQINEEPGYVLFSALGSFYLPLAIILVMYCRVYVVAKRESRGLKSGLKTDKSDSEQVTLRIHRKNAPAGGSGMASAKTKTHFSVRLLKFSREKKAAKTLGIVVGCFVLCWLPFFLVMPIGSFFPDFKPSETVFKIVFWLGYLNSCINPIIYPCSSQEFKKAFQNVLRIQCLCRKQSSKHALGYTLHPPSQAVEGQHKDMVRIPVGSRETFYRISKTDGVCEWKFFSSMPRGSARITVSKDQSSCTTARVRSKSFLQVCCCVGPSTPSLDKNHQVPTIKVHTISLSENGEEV

[9] = target: T4, Alpha-1B adrenergic receptor (Homo sapiens, UniProt P35368); test: Displacement of [3H]-Prazosin from human alpha-1B adrenergic receptor transfected in CHO cell membranes after 2 hrs by microplate scintillation counting analysis; summary of the method: as §1
T4 sequence (P35368 whole entry): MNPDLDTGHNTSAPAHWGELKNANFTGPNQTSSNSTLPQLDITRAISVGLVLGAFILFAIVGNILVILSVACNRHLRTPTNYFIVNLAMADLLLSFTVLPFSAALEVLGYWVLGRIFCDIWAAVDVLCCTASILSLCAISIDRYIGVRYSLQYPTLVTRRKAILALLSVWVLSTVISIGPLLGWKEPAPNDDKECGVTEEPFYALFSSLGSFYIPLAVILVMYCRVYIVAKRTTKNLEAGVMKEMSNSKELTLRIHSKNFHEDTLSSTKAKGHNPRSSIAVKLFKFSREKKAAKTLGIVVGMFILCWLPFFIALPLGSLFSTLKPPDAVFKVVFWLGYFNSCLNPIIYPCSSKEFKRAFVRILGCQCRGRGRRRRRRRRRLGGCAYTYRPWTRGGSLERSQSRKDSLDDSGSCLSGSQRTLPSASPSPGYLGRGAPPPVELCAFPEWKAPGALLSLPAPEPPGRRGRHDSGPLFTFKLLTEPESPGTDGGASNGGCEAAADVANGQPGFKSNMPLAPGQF

[10] = target: T5, Alpha-1A adrenergic receptor (Homo sapiens) (UniProt P35348); test: Binding affinity to alpha-1A adrenergic receptor (unknown origin) transfected in HEK293A cells at 20 nM after 5 mins by DiD dye-based confocal microscopic analysis; type: cell-based; details: HEK293-A; summary of the method: as §3
T5 sequence (whole entry): T3 sequence (P35348 whole entry)

[11] = target: T5, Alpha-1A adrenergic receptor (Homo sapiens); test: Binding affinity to alpha-1A adrenergic receptor (unknown origin) transfected in HEK293A cells at 20 nM after 5 mins by DiD dye-based confocal microscopic analysis in presence of alpha1 adrenergic receptor antagonist tamsulosin; type: cell-based; details: HEK293-A; summary of the method: as §4
[12] = Drug uptake in HEK293A cells at 20 nM after 5 mins by DiD dye-based confocal microscopic analysis; type: ADME, cell-based; details: human, hek293-a, 0.02 µM; summary of the method: as §3

Row | IC50 [1] | Ki [1] | Activity [4] | Activity [5] | Activity [6] | Drug uptake [7] | IC50 [8] | Ki [8] | IC50 [9] | Ki [9] | Activity [10] | Activity [11] | Drug uptake [12] | Compound | IC50 [2] | IC50 [3]
1 | 0.0022 µM | 0.0004 µM | Active | Active | inactive | Active | 0.0006 µM | 0.0003 µM | 0.0012 µM | 0.0001 µM | – | – | – | CCN(CC)c1ccc2cc(-n3cc(C(=O)N4CCN(c5nc(N)c6cc(OC)c(OC)cc6n5)CC4)nn3)c(=O)oc2c1 | 12 µM | 32 µM
2 | – | – | – | – | – | – | – | – | – | – | – | – | – | COc1cc2nc(N3CCN(C(=O)C4COc5ccccc5O4)CC3)nc(N)c2cc1OC (stereo not given) [DOXAZOSIN] | 19 µM | 22 µM
3 | 0.0452 µM | 0.0275 µM | – | – | – | – | 0.0524 µM | 0.0299 µM | 0.0524 µM | 0.0299 µM | Active | inactive | Active | CCN(CC)c1ccc2cc(-n3cc(CN4CCN(c5nc(N)c6cc(OC)c(OC)cc6n5)CC4)nn3)c(=O)oc2c1 | 26 µM | 17 µM
